# Source: PubChem BioAssay
# The list is not random: actives were taken first. Their share in the collection is about 1.5%.
# APJ agonist = activates the human apelin receptor APJ; 330,000 compounds, 0.11% hits; CHO-K1 APJ PathHunter beta-arrestin, luminescence; 0% DMSO wells, 100% apelin; P35414; activation, % at 20 µM;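 active means activation more than six SD over the plate average, tested at 20 µM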;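 further: 0% = DMSO alone and 100% = apelin-13 at 10 nM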
#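 Assay system: engineered CHO-K1 APJ arrestin reporter cells; Amount: 1000 CHO-K1 reporter cells seeded per well; Dosing: one dose, 20 µM compound, 1% DMSO; Times: compound stimulation 90 min at 25 °C, detection 60 min; Measured by: luminescent beta-gal fragment complementation, chemiluminescent substrate; Read-out: APJ–arrestin association signal; Controls: DMSO vs Apelin-13 10 nM.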
# APJ antag = antagonists of human APJ apelin receptor. 330,000 compounds, 0.32% hits. inhibition, % at 20 µM. CHO-K1 APJ beta-arrestin complementation, luminescence. P35414;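 active means inhibition above about 40% at 20 µM, limit read from the data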;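 further: cells challenged with 10 nM apelin-13 agonist together with compound; plate controls were apelin-13 plus DMSO wells for no effect and DMSO wells lacking apelin-13 for full effect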
# CXCR6 block = CXCR6 (human) receptor inhibition; CHO-K1 PathHunter CXCR6 beta-arrestin, luminescence; inhibition, % at 20 µM; 360,000 compounds, 0.36% hits; AID 602244; in the data active means inhibition above about 34%, passing the limit was not always enough;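 further: antagonist mode with CXCL16 agonist at 10 nM final; 0% = 10 nM CXCL16 with DMSO and 100% = unstimulated wells without agonist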
# CCR6 antagonist = antagonists of human CCR6 receptor | P51684 | CHO-K1 CCR6 PathHunter beta-arrestin, luminescence, CCL20-stimulated | inhibition, % at 20 µM | 340,000 compounds, 0.49% hits | AID 493098;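 active means compounds whose inhibition of the agonist-driven luminescence signal at 20 µM reaches about 50%, limit read from the data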;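 further: cells stimulated with CCL20 at 14 nM final; plate controls were DMSO with CCL20 for no effect and DMSO without agonist for full effect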
# EBI2 antag = blocks human EBI2 receptor beta-arrestin signaling | inhibition, % at 5 µM | 360,000 compounds, 0.81% hits | P32249 | EBI2 beta-arrestin recruitment, luminescence, 7a,25-OHC stimulated; in the data active means inhibition above about 38%;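 further: enzyme fragment complementation signal reports receptor beta-arrestin coupling in cells; 0% = agonist plus DMSO wells and 100% = wells without agonist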
# Target sequence (P32249 whole entry, looked up, the tested form may be a part): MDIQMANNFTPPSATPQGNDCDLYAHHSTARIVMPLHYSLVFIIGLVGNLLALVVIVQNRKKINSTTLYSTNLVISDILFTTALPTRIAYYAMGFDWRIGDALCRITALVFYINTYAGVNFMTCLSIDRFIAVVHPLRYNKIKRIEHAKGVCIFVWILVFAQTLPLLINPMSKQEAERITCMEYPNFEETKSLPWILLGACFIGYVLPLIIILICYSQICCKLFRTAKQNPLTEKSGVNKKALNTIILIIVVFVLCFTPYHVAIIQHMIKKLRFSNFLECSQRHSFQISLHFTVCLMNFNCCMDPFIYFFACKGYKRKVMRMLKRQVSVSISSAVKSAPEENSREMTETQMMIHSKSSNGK
# Starred values were filed as active, the others as inactive; · = no result shown.
SMILES,APJ agonist,APJ antag,CXCR6 block,CCR6 antagonist,EBI2 antag
COc1cc2ncc(C(=O)c3ccccc3)c(N3CCN(Cc4ccccc4)CC3)c2cc1OC,-1,-2,6,16,9
O=C(NCC1CC1)c1cc([N+](=O)[O-])cc([N+](=O)[O-])c1,5,-14,-28,-14,-1
CCOc1ccc(NC(=S)N(Cc2ccc(N(C)C)cc2)Cc2ccco2)cc1,-5,4,3,6,44*
O=C(NNc1c2ccccc2nc2ccccc12)c1cccc(O)c1,-1,27,24,60*,1
Cc1c(C(=O)N2CCC2(C)C(=O)O)oc2ccccc12 (stereo unspecified),·,·,6,·,5
O=S(=O)(Nc1ccccc1N1CCOCC1)c1c(F)cc(F)cc1Br,-3,-9,7,2,6
CN(C)c1nc(N/N=C/c2ccccc2O)nc(Nc2ccc(F)cc2)n1,-3,20,68*,71*,34
CN(CCCC(=O)Nc1ccc(Br)cc1F)S(=O)(=O)c1ccccc1,3,3,-12,0,-7
Clc1ccc(CSc2nccn2Cc2ccccc2)cc1,-8,-10,-10,26,77*
COc1ccccc1N1CC(C(=O)Nc2ccc(S(=O)(=O)N3CCCC3)cc2)CC1=O (stereo unspecified),-1,3,-2,-3,-8
Cc1cccc(OCC(=O)NCC(=O)N/N=C/c2cc(Br)cc(Br)c2O)c1,-3,22,45*,10,-1
c1ccc(/N=C2\N=C(Nc3ccccn3)c3ccccc32)nc1,-4,24,31,56*,-9
COc1ccc(C(NC(C)=O)c2cc(Cl)c3cccnc3c2O)cc1 (stereo unspecified),-2,-4,7,14,2
COc1ccc(-c2c(C)nc(N)nc2-c2ccc(OCc3ccc(C)cc3)cc2O)cc1OC,1,-7,20,8,37
CC1CN(S(=O)(=O)c2cccc(C(=O)NCCC3=CCCCC3)c2)CC(C)O1 (stereo unspecified),-3,17,8,18,5
Cc1ccc(P(=O)(O)c2ccc(C)cc2)cc1,2,3,3,3,-1
Cc1ccc(Cl)c2c1=NC(=O)C=2c1[nH]c(=S)[nH]c1O,-8,41*,17,45,-6
O=C(Nc1nc(-c2cc(F)ccc2F)cs1)c1ccccn1,-7,68*,41*,65*,27
COc1cccc(/C=C2\C(=O)N(c3cccc(C)c3)C(=O)c3ccccc32)c1,0,9,-10,14,17
Cn1nnnc1N=N/C(=N/Nc1ccccc1)c1ccccc1,-7,37,44*,87*,-4
CC(=O)Nc1ccc(NC(=O)c2csc([C@@H]3O[C@H](CO)[C@H](O)[C@H](O)[C@H]3O)n2)cc1,·,·,6,·,-6
O=c1c2c([N+](=O)[O-])cc([N+](=O)[O-])cc2sn1-c1ccc(Br)cc1,0,-51,22,50*,78*
Cc1oc2c(c1C(=O)c1ccccc1)C(=O)C(=O)c1ccccc1-2,9,-11,36,71*,-4
COc1ccccc1N1C(=O)C=C(Sc2nc(C)cc(C)n2)C1=O,-2,-11,11,94*,3
COc1cccc(N(CC(=O)NCCSc2ccccc2)S(C)(=O)=O)c1,-1,13,2,-4,29
SMILES,APJ agonist,APJ antag,CXCR6 block,CCR6 antagonist,EBI2 antag
CCCN1CCN(C(=O)c2cc3c(s2)-c2ccccc2OC3)CC1,-2,10,-2,10,88*
COC(=O)C1=C(C)N(Cc2ccccc2)C(=NCCN2CCOCC2)N[C@H]1CCc1ccccc1,-6,10,3,-4,-7
CCOC(=O)c1nnn(-c2nonc2N)c1CN1CCCCCC1,-3,-7,3,104*,-7
Cc1cc(C)c(S(=O)(=O)N2CCCCC2CCNC(=O)C(=O)NCc2ccco2)c(C)c1 (stereo unspecified),-4,-14,2,14,7
O=C(NCCOc1ccccc1)C1CCC(=O)N(C2CCCCCC2)C1 (stereo unspecified),-1,-39,2,3,11
COc1cc(/C=C/C(=O)c2ccc([N+](=O)[O-])o2)ccc1O,2,-54,15,75*,-24
CCc1ccc2nc(SCC(=O)N3CC(=O)Nc4ccccc43)c(C#N)cc2c1,0,-4,2,11,49*
Cc1ccc(C(=O)N2CCN(c3ccccn3)CC2)cc1,-6,-12,-8,4,0
O=C(NCc1ccc(F)cc1)C1CCN(S(=O)(=O)N2CCC3(CC2)OCCO3)CC1,-1,-14,-7,-13,6
C#CCOc1c(Cl)cc(/C=C2/C(=O)ON=C2C)cc1OC,-3,-1,-2,6,-3
COCC(=O)N1CCC(c2nc3ccccc3[nH]2)CC1,·,·,3,·,-8
O=C(CSc1ncccc1C(=O)O)NC12CC3CC(CC(C3)C1)C2,-1,0,-10,-1,-2
Cc1cccc(CN(C(=S)Nc2c(C)cccc2C)c2cccnc2)c1,-2,17,-12,5,3
COc1ccc(-c2c3c(nc4sc5c(=O)[nH]c(C)nc5c24)CCC3)cc1,-2,6,5,-4,3
CC(C)[C@H](NC(=O)c1ccco1)C(=O)OCC(=O)Nc1ccccc1OC(F)F,1,-7,-1,0,-9
Nc1ccc2c(c1)C(=O)C(=O)c1ccccc1-2,13,-34,27,71*,-19
CCN1C(=O)C(CC(=O)Nc2ccc(OC)cc2)N(Cc2ccc3c(c2)OCO3)C1=S (stereo unspecified),-2,4,-5,-5,-7
CC1(C)C2CC[C@]3(C)C(CC=C4[C@@H]5C[C@@](C)(CO)[C@@H]6C[C@@]5(CC[C@]43C)C(=O)O6)[C@@]2(C)CC[C@@H]1O (stereo partly specified),0,13,·,56*,·
CSc1ncccc1C(=O)OCC(=O)c1cc2ccccc2o1,-12,22,34,50*,4
CCCCN(CCCC)Cc1cc(=O)oc2cc(OC)c(Cl)cc12,·,·,-6,·,9
Cc1cccc(S(=O)(=O)c2c(N)n(/N=C/c3ccccc3)c3nc4ccccc4nc23)c1,1,9,-5,7,17
O=C(Nc1nnc(-c2cccs2)o1)c1cccc(C(F)(F)F)c1,-2,0,44*,44,-6
Nc1c(C(=O)NC2CC2)sc2nc3c(c(-c4ccco4)c12)CC/C3=C/c1ccco1,·,·,24,51*,-12
N=C1/C(=C\c2ccc(-c3ccc(C(=O)O)cc3)o2)C(=O)N=C2SC=C(c3ccccc3)N12,·,·,34,53*,14
CCC(C(=O)Nc1ccsc1C(=O)OC)c1ccccc1 (stereo unspecified),-3,20,-1,17,17
O=C1C=CC(=O)N1c1cccc(-c2ccccc2)c1,2,-2,72*,76*,7
